Assay results published in ChEMBL document CHEMBL1121733, “Synthesis and evaluation of ureido- and vinylureidopenicillins as inhibitors of intraruminal lactic acid production” (J Med Chem, 1981).
≈ marks a conversion by molar mass, not a printed value.

Columns and labels:
[1] = Lipophilicity estimated on reversed phase TLC; format: physicochemical; details: silicone oil-coated silica gel plates, 30% MeOH in pH 7.0 buffer
Outline: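 Reversed-phase TLC on silica gel G plates dipped in 20 vol % silicone oil in hexane and dried. Mobile phase 30 vol % MeOH in pH 7.0 buffer. ΔR_M measured against a reference compound run on every plate, averaged over 2–6 plates.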

[2] = Percent inhibition of lactic acid production by the compound at 0.5 p.p.m.; format: functional; set-up: scale not given: the % may be the effect or the level left
Outline: (§1)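 Screen at 50, 5 and 0.5 µg/mL of incubation contents in strained bovine rumen fluid mixed 1:1 with CO2-saturated glucose/trypticase buffer, 5.5 h at 39 °C. Stopped with metaphosphoric acid, l(+)-lactate measured enzymatically. Expressed as lactate production as % of control incubations without compound.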

[3] = Percent inhibition of lactic acid production by the compound at 50 p.p.m.; format: functional; set-up: scale not given: the % may be the effect or the level left; outline: as §1
[4] = Percent inhibition of lactic acid production by the compound at 5 p.p.m.; format: functional; set-up: scale not given: the % may be the effect or the level left; outline: as §1
Escherichia coli = assay: In vitro Minimum inhibitory concentration against Escherichia coli ATCC 25922; format: functional
Outline: (§2)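 Twofold broth microdilution from 200 to 0.0008 µg/mL in brain–heart infusion broth with 0.066 g/L tetrazolium chloride. Inoculum was 1 µL of a 1:10 dilution of an 18 h, 37 °C culture. Plates incubated 16 h at 37 °C, with growth read as red precipitate. Triplicate trays per compound per organism.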

Staphylococcus aureus [5] = assay: (§3) In vitro Minimum inhibitory concentration against Staphylococcus penicillin G resistant); format: functional, staphylococcus pureus
Outline: (§4)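 Broth microdilution in brain–heart infusion broth with 0.066 g/L tetrazolium chloride. Serial twofold dilutions from 200 to 0.0008 µg/mL. Inoculum: 1 µL of a 1:10 dilution of an 18 h, 37 °C culture. Incubated 16 h at 37 °C; growth read as red precipitate. MIC taken from triplicate trays per compound per organism.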

Staphylococcus aureus [6] = assay: In vitro Minimum inhibitory concentration against Staphylococcus aureus ATCC 6538P (penicillin G sensitive); format: functional; outline: as §2
Streptococcus pyogenes = assay: In vitro Minimum inhibitory concentration against Streptococcus pyogenes ATCC 8668; format: functional; outline: as §2
Enterococcus faecium = assay: In vitro Minimum inhibitory concentration against Streptococcus faecium ATCC 8043-2; format: functional; outline: as §2
Staphylococcus aureus [7] = assay: as §3; format: functional; outline: as §4
[8] = Effective inhibition concentration for reduction of lactic acid production to less than 10% of control; format: functional
Outline: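 Bovine rumen fluid from a fistulated animal, strained through cheesecloth, mixed 1:1 with CO2-saturated buffer (glucose 27 g/L, trypticase 1.50 g/L, Na2HPO4 4.26 g/L). Compounds retested from 0.5 mg/mL stock serially diluted to 0.004 mg/mL, duplicate tubes, 5.5 h at 39 °C. Stopped with 25% metaphosphoric acid, centrifuged, l(+)-lactate measured enzymatically. Value is the minimum concentration giving lactate below 10% of no-compound control.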

[9] = Effective inhibition concentration for reduction of propionic acid production to less than 95% of control; format: functional
Outline: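 Rumen fluid from a fistulated bovine, strained and mixed 1:1 with CO2-saturated buffer with moderate substrate at normal intraruminal pH (volatile fatty acid model). Retest dilutions from 0.5 mg/mL stock down to 0.004 mg/mL, triplicate tubes, 9 h. Stopped with 25% metaphosphoric acid, centrifuged, propionate measured by GC-FID. Value is the minimum concentration giving propionate below 95% of control.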

CC(C)NC(=O)NC1C(=O)N2C1SC(C)(C)[C@@H]2C(=O)[O-].[Na+] (stereo partly specified)
Delta RM [1]: -2 | Control [2]: 108% | Control [3]: 7% | Control [4]: 119%

CC1(C)SC2C(NC(=O)NC3CC3c3ccccc3)C(=O)N2[C@H]1C(=O)[O-].[Na+] (stereo partly specified)
Delta RM [1]: -0.29 | Control [2]: 104% | Control [3]: 8% | Control [4]: 4%

CC1(C)S[C@@H]2[C@H](NC(=O)Cc3ccccc3)C(=O)N2[C@H]1C(=O)O [PENICILLIN G]
MIC (Escherichia coli): 25 µg/mL (≈ 74.8 µM) | MIC (Staphylococcus aureus [5]): 50 µg/mL (≈ 150 µM) | MIC (Staphylococcus aureus [6]): 0.05 µg/mL (≈ 0.15 µM) | MIC (Streptococcus pyogenes): 0.01 µg/mL (≈ 0.0299 µM) | MIC (Enterococcus faecium): 0.4 µg/mL (≈ 1.2 µM)

CC1(C)SC2C(NC(=O)NCc3ccc4ccccc4c3)C(=O)N2[C@H]1C(=O)[O-].[Na+] (stereo partly specified)
Delta RM [1]: 0 | MIC (Escherichia coli): > 200 µg/mL | MIC (Staphylococcus aureus [6]): 0.05 µg/mL | MIC (Staphylococcus aureus [7]): 50 µg/mL | MIC (Streptococcus pyogenes): 0.05 µg/mL | MIC (Enterococcus faecium): 3.12 µg/mL | Concentration [8]: 0.08 µg/mL | Dose [9]: 5 µg/mL | Control [2]: 4% | Control [3]: 9% | Control [4]: 4%

CCOc1ccc(/C=C/NC(=O)NC2C(=O)N3C2SC(C)(C)[C@@H]3C(=O)[O-])cc1.[Na+] (stereo partly specified)
Delta RM [1]: 0.43 | Concentration [8]: 0.31 µg/mL | Dose [9]: > 10 µg/mL | Control [2]: 0% | Control [3]: 1% | Control [4]: 1%

CC1(C)SC2C(NC(=O)N/C=C/c3cccs3)C(=O)N2[C@H]1C(=O)[O-].[Na+] (stereo partly specified)
Delta RM [1]: -0.2 | Control [2]: 102% | Control [3]: 0% | Control [4]: 52%

CCOC(=O)c1ccc(NC(=O)NC2C(=O)N3C2SC(C)(C)[C@@H]3C(=O)O)cc1 (stereo partly specified)
Control [2]: 101% | Control [3]: 3% | Control [4]: 95%

CC1(C)SC2C(NC(=O)NC3CCCCC3)C(=O)N2[C@H]1C(=O)[O-].[Na+] (stereo partly specified)
Delta RM [1]: -0.62 | Control [2]: 99% | Control [3]: 2% | Control [4]: 0%

CC(C)(C)c1ccc(/C=C/NC(=O)NC2C(=O)N3C2SC(C)(C)[C@@H]3C(=O)[O-])cc1.[Na+] (stereo partly specified)
Delta RM [1]: 1.31 | MIC (Escherichia coli): > 200 µg/mL | MIC (Staphylococcus aureus [5]): 100 µg/mL | MIC (Staphylococcus aureus [6]): 3.12 µg/mL | MIC (Streptococcus pyogenes): 1.6 µg/mL | MIC (Enterococcus faecium): > 200 µg/mL

CC1(C)SC2C(NC(=O)Nc3ccccc3)C(=O)N2[C@H]1C(=O)[O-].[Na+] (stereo partly specified)
Delta RM [1]: -0.75 | Control [2]: 96% | Control [3]: 3% | Control [4]: 110%

CC1(C)SC2C(NC(=O)N/C=C/C3CCCCC3)C(=O)N2[C@H]1C(=O)[O-].[Na+] (stereo partly specified)
Delta RM [1]: 0.77 | MIC (Escherichia coli): > 200 µg/mL | MIC (Staphylococcus aureus [5]): 50 µg/mL | MIC (Staphylococcus aureus [6]): 0.4 µg/mL | MIC (Streptococcus pyogenes): 0.2 µg/mL | MIC (Enterococcus faecium): 50 µg/mL | Concentration [8]: 0.31 µg/mL | Dose [9]: 2.5 µg/mL | Control [2]: 0% | Control [3]: 2% | Control [4]: 2%

CC1(C)SC2C(NC(=O)Nc3ccc(Cl)cc3)C(=O)N2[C@H]1C(=O)[O-].[Na+] (stereo partly specified)
Delta RM [1]: -0.01 | Control [2]: 102% | Control [3]: 2% | Control [4]: 112%

CC1(C)SC2C(NC(=O)N/C=C/c3ccc4ccccc4c3)C(=O)N2[C@H]1C(=O)[O-].[Na+] (stereo partly specified)
Delta RM [1]: 1.05 | MIC (Escherichia coli): > 200 µg/mL | MIC (Staphylococcus aureus [5]): 100 µg/mL | MIC (Staphylococcus aureus [6]): 3.12 µg/mL | MIC (Streptococcus pyogenes): 3.12 µg/mL | MIC (Enterococcus faecium): 200 µg/mL | Concentration [8]: 0.31 µg/mL | Dose [9]: > 10 µg/mL | Control [2]: 1% | Control [3]: 8% | Control [4]: 2%

CC(C)(C)c1ccc(/C=C/NC(=O)NC2C(=O)N3C2SC(C)(C)[C@@H]3C(=O)O)cc1 (stereo partly specified)
Concentration [8]: 0.16 µg/mL | Dose [9]: > 10 µg/mL | Control [2]: 0% | Control [3]: 0% | Control [4]: 0%

CC1(C)SC2C(NC(=O)N/C=C/c3ccc4c(c3)OCO4)C(=O)N2[C@H]1C(=O)[O-].[Na+] (stereo partly specified)
Delta RM [1]: -0.06 | MIC (Escherichia coli): 100 µg/mL | MIC (Staphylococcus aureus [5]): 50 µg/mL | MIC (Staphylococcus aureus [6]): 6.25 µg/mL | MIC (Streptococcus pyogenes): 1.6 µg/mL | MIC (Enterococcus faecium): 200 µg/mL | Concentration [8]: 0.16 µg/mL | Dose [9]: > 10 µg/mL | Control [2]: 0% | Control [3]: 4% | Control [4]: 0%

CC(C)(C)c1ccc(/C=C/NC(=O)NC2C(=O)N3C2SC(C)(C)[C@@H]3C(=O)O)cc1.CCN(CC)CC (stereo partly specified)
Delta RM [1]: 1.31

CC1(C)SC2C(NC(=O)N/C=C/c3cccc(Br)c3)C(=O)N2[C@H]1C(=O)[O-].[Na+] (stereo partly specified)
Delta RM [1]: 0.69 | Control [2]: 142% | Control [3]: 3% | Control [4]: 0%

Cc1ccc(/C=C/NC(=O)NC2C(=O)N3C2SC(C)(C)[C@@H]3C(=O)[O-])cc1.[Na+] (stereo partly specified)
Delta RM [1]: 0.5 | Concentration [8]: 0.31 µg/mL | Dose [9]: > 10 µg/mL | Control [2]: 0% | Control [3]: 2% | Control [4]: 2%

COc1cc(/C=C/NC(=O)NC2C(=O)N3C2SC(C)(C)[C@@H]3C(=O)[O-])cc(OC)c1OC.[Na+] (stereo partly specified)
Delta RM [1]: -0.45 | Control [2]: 105% | Control [3]: 8% | Control [4]: 2%

CC1(C)SC2C(NC(=O)N/C=C/c3ccc(Cl)c(Cl)c3)C(=O)N2[C@H]1C(=O)[O-].[Na+] (stereo partly specified)
Delta RM [1]: 1.44 | Control [2]: 107% | Control [3]: 1% | Control [4]: 106%

CC1(C)SC2C(NC(=O)N/C=C/c3ccco3)C(=O)N2[C@H]1C(=O)[O-].[Na+] (stereo partly specified)
Delta RM [1]: -0.26 | Control [2]: 101% | Control [3]: 3% | Control [4]: 89%

CC1(C)SC2C(NC(=O)N/C=C/c3cccc4ccccc34)C(=O)N2[C@H]1C(=O)[O-].[Na+] (stereo partly specified)
Delta RM [1]: 0.66 | Control [2]: 111% | Control [3]: 3% | Control [4]: 0%

CC1(C)SC2C(NC(=O)NCCc3ccc4ccccc4c3)C(=O)N2[C@H]1C(=O)[O-].[Na+] (stereo partly specified)
Delta RM [1]: 0.89 | MIC (Escherichia coli): > 200 µg/mL | MIC (Staphylococcus aureus [5]): 25 µg/mL | MIC (Staphylococcus aureus [6]): 0.1 µg/mL | MIC (Streptococcus pyogenes): 0.05 µg/mL | MIC (Enterococcus faecium): 6.25 µg/mL | Concentration [8]: 0.31 µg/mL | Dose [9]: > 10 µg/mL | Control [2]: 2% | Control [3]: 9% | Control [4]: 7%

C/C(=C\NC(=O)NC1C(=O)N2C1SC(C)(C)[C@@H]2C(=O)[O-])c1ccccc1.[Na+] (stereo partly specified)
Delta RM [1]: 0.3 | Control [2]: 87% | Control [3]: 0% | Control [4]: 5%

CC1(C)SC2C(NC(=O)N/C=C/c3ccc(Cl)cc3)C(=O)N2[C@H]1C(=O)[O-].[Na+] (stereo partly specified)
Delta RM [1]: 0.58 | MIC (Escherichia coli): > 200 µg/mL | MIC (Staphylococcus aureus [5]): 50 µg/mL | MIC (Staphylococcus aureus [6]): 6.25 µg/mL | MIC (Streptococcus pyogenes): 3.12 µg/mL | MIC (Enterococcus faecium): > 200 µg/mL | Concentration [8]: 1.25 µg/mL | Dose [9]: > 10 µg/mL | Control [2]: 0% | Control [3]: 10% | Control [4]: 2%
